Source: PubChem BioAssay (several laboratories)
Many of the other results were omitted from the sample, so hits are more common in it than they were.
UPR XBP1 act = activators of adaptive XBP1 UPR arm, primary screen, cell-based, CHO-XBP1 luciferase reporter, luminescence, uHTS; activation, % at 20 µM; actives 0.33% (n = 330,000); IRE1-XBP1 UPR activation; percent of tunicamycin response, DMSO as zero; AID 463104, 2010;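 active = versus positive control, 20 µM dose yields 30% or more activation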
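Material: IRE1-XBP1 luciferase reporter CHO line / Quantity: one thousand reporter cells per well / Buffer or medium: F12 with 10% serum / Compound: 20 µM single concentration, DMSO 1% / Times: 6 h treatment, 37 °C / Detection: Steady-Glo luciferase glow luminescence, 10 min after reagent addition / Benchmarks: tunicamycin high, DMSO low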
hiPSC survival = enhancers of single-cell hiPSC survival, primary screen, ATPlite luminescence. 100% = ROCK inhibitor wells, 0% = DMSO. survival enhancement, % at 20 µM. actives 0.044% (n = 360,000). AID 602274, 2012; in the data active = survival enhancement above about 18%;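 also: cells exposed to compounds for 16 hours before the ATP read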
UPR CHOP act = activators of apoptotic CHOP UPR arm, primary screen, cell-based, CHO-CHOP luciferase reporter, luminescence, uHTS | UPR activation; percent of tunicamycin response over DMSO baseline | AID 449763, 2010 | actives 0.34% (n = 330,000) | activation, % at 10 µM;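 active = at 10 µM dose, activation of 40% or more, normalized to positive control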
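Test system: CHO CHOP reporter cells. Input: 500 CHO-CHOP cells per well. Medium: F12 with 10% FBS. Technique: luciferase luminescence. Measure: percent activation relative to tunicamycin control. Dosing: 10 µM compound, 0.5% DMSO. Timing: 16-18 h cell attachment, then 6 h compound exposure, 37 °C.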
CHOP inhibitor = inhibitors of CHOP promoter induction, primary screen, cell-based, unfolded protein response, luciferase reporter | CHO-K1 CHOP-promoter luciferase, tunicamycin-induced, 15-18 h | inhibition, % at 10 µM | actives 3.8% (n = 220,000);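 active = compounds that reduced the stress-induced luciferase reporter signal by more than about 70% of percent inhibition, limit read from the data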
Cardio protect = cardioprotection against H2O2-induced cell death, primary screen, uHTS, H9c2 cells, ATPLite luminescence | AID 588492, 2011 | protection from H2O2 cell death, % at 20 µM | actives 0.63% (n = 360,000) | H9c2 cardiomyocytes, H2O2 injury protection, 2 h;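 active = compounds giving at least 50% protection of heart cells from peroxide-induced death in the single-dose screen, raw or plate-pattern-corrected value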
Large screens that a line does not name were inactive.

CC1(C(=O)Nc2ccc(Cl)cc2)Cc2c(-c3ccc(C(N)=O)cc3)ccnc2O1 (stereo not given)	none (no result: UPR XBP1 act, UPR CHOP act, CHOP inhibitor)
CC(C)(C)S(=O)N1Cc2cc(CO)ccc2[C@H]1CCO (stereo not given in full)	none (no result: UPR XBP1 act, UPR CHOP act, CHOP inhibitor)
CCC(C)Nc1ncnc2c1cnn2Cc1ccc(Cl)cc1 (stereo not given)	Cardio protect 88.7
C=CC[C@H](CC(=O)N(CCO)Cc1ccccc1)C(=O)N[C@H](C)COC(=O)[C@@H](CC=C)CC(=O)OC(C)(C)C	none (no result: CHOP inhibitor)
CCOc1cccc2sc(N(CCCN(C)C)C(=O)c3ccc(S(=O)(=O)N(C)c4ccccc4)cc3)nc12	none
O=c1[nH]c(SCc2cccc(Cl)c2)nc2ccccc12	none
CCSc1nc2sc3c(c2c(=O)[nH]1)CCCC3	none
COc1ccc(C(=O)/C=C/C(=O)N(Cc2ccccc2OC)C(C(=O)NC2CCCCC2)c2ccncc2)c(O)c1 (stereo not given)	none
COc1cc(/C=C(\C#N)C(N)=O)ccc1OS(=O)(=O)c1ccc(C)cc1	none
Cc1ccc2nc(Cl)c(/C=N/NC(=O)[C@H]3C[C@@H]3c3ccccc3)cc2c1	CHOP inhibitor 73.6
COc1cc(/C=C(\C#N)C(=O)N2CCOCC2)ccc1OCc1ccccc1	none
O=C(Nc1cc(C(F)(F)F)ccc1F)C1Cc2c(-c3ccccc3Oc3ccccc3)ccnc2O1 (stereo not given)	none (no result: UPR XBP1 act, UPR CHOP act, CHOP inhibitor)
c1ccc2c(c1)oc1c(N3CCOCC3)ncnc12	none
Oc1cc(-c2ccccc2)c2ccccc2c1	CHOP inhibitor 100.6
c1ccc2c(c1)-c1cccc3c1c-2cc1ccccc13	none (no result: hiPSC survival, CHOP inhibitor, Cardio protect)
Cc1ccc(-c2[nH]nc(N)c2N=Nc2cccc(Cl)c2C)cc1	CHOP inhibitor 92.2 (no result: UPR XBP1 act, UPR CHOP act)
CCOC(=O)/C(N=Nc1ccc(Cl)cc1)=C(/O)c1ccc([N+](=O)[O-])cc1	CHOP inhibitor 86
c1ccc(-c2nnc3sc(CN4CCC5(CC4)OCCO5)cn23)cc1	CHOP inhibitor 77.0
CSc1c(CC(=O)NCCCO)n(Cc2ccccc2)c2ccccc12	none (no result: CHOP inhibitor)
CCC(C)(C)n1nnnc1C(c1cccnc1)N1CCC(Cc2ccccc2)CC1 (stereo not given)	none
NC(=O)c1cccc(-c2ccnc3c2CC(C(=O)Nc2cccc(Oc4ccccc4)c2)O3)c1 (stereo not given)	none (no result: UPR XBP1 act, UPR CHOP act, CHOP inhibitor)
COc1ccc(C(=O)/C=C/C(=O)N(CC(=O)NC2CCCCC2)Cc2ccccc2OC)c(O)c1	CHOP inhibitor 107.3 (no result: UPR XBP1 act, UPR CHOP act)
COc1ccc(C(=O)/C=C2/C(=O)Nc3ccccc32)cc1OC	UPR CHOP act 47.7 (no result: CHOP inhibitor)
Cc1cc(SCC(=O)c2ccc(O)c(O)c2)nc2ccccc12	Cardio protect 51.0
COc1ccc2c(c1)c(=O)oc1cc3occ(C(C)(C)C)c3cc12	CHOP inhibitor 87.0
NC(=O)c1nsc(C(=O)N(c2ccccc2)C(C(=O)NC2CCCC2)c2ccc3ncccc3c2)c1N (stereo not given)	Cardio protect 62 (no result: CHOP inhibitor)
O=C(/C(Cl)=C/Nc1ccc(Br)cn1)C(F)(F)F	CHOP inhibitor 86.6
COc1cccc(NC(=O)C(NC2CCCC2)c2ccccc2)c1 (stereo not given)	CHOP inhibitor 81.7
Cc1cccc(N2CCN(C(=O)Cc3cn(C)c4ccccc34)CC2)c1C	CHOP inhibitor 82
COc1ccc(Cl)cc1-c1noc([C@@H]2O[C@H](CO)[C@H](O)[C@H](O)[C@H]2O)n1	none (no result: UPR XBP1 act, UPR CHOP act, CHOP inhibitor)
O=C1Nc2cccc3c2N(CCC3)C2=C1CCC2	none (no result: UPR XBP1 act, UPR CHOP act, CHOP inhibitor)
CC(=O)N1N=C(c2ccc(Cl)cc2)OC1c1ccc(C(C)C)cc1 (stereo not given)	none
CC1(C)CC(=O)/C(=C\c2cccc([N+](=O)[O-])c2)C(C)(C)N1	hiPSC survival 35.7
C=CCNC(=O)CN(c1ccc(F)c(Cl)c1)S(C)(=O)=O	CHOP inhibitor 79
O=C(C(=NNc1ccccc1)C(=S)Nc1ccccc1)c1ccccc1	none (no result: UPR XBP1 act, UPR CHOP act, CHOP inhibitor)
O=C(O)CCCCCN1C(=O)/C(=C\c2cn(-c3ccccc3)nc2-c2cccs2)SC1=S	none
Cc1cc(C)c(C#N)c(SCC(=O)N2CCN(Cc3ccccc3)CC2)n1	none
COc1ccc(CCC(C)Nc2ccc(F)cc2)cc1 (stereo not given)	CHOP inhibitor 88
CC1(C(=O)NS(=O)(=O)c2cccs2)CCN1C(=O)CCc1ccc(Cl)cc1Cl (stereo not given)	none (no result: UPR XBP1 act, UPR CHOP act, CHOP inhibitor)
COc1cnc(-c2ccccc2)nc1Oc1cccc(C)c1C	CHOP inhibitor 78
COc1ccccc1NC(=O)CN1CCN(CC(=O)Nc2ccc(F)cc2F)CC1	none (no result: CHOP inhibitor)
